From ChEMBL document CHEMBL1250539, “OGA inhibition by GlcNAc-selenazoline” (Bioorg Med Chem, 2010)
The source made the active and inactive calls. The calls are words filed in the database; no cut-off is given here.

Experiments:
[1] = target: T1, Beta-hexosaminidase subunit beta (Homo sapiens) (UniProt P07686); assay: Inhibition of human placental lysosomal hexosaminidase B at 5 uM
T1 sequence (whole entry): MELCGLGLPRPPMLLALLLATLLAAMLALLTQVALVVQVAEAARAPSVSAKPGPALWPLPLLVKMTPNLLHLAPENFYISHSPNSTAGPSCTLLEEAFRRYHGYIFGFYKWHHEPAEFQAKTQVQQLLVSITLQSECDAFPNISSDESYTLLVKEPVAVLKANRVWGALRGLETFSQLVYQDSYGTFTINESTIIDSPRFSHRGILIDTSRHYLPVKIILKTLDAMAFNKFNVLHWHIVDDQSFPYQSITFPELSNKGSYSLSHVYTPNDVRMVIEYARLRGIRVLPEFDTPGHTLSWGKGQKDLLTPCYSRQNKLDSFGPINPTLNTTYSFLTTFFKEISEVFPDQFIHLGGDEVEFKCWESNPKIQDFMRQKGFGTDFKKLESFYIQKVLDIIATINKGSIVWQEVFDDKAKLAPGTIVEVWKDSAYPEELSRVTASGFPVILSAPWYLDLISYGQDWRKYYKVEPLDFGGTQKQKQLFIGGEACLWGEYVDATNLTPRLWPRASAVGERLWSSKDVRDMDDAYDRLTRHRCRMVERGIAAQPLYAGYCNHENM

Protein O-GlcNAcase = target: T2, Protein O-GlcNAcase (Homo sapiens, UniProt O60502); assay: Inhibition of human O-GlcNAcase after 5 mins by Lineweaver-Burke plot analysis
T2 sequence (O60502 whole entry): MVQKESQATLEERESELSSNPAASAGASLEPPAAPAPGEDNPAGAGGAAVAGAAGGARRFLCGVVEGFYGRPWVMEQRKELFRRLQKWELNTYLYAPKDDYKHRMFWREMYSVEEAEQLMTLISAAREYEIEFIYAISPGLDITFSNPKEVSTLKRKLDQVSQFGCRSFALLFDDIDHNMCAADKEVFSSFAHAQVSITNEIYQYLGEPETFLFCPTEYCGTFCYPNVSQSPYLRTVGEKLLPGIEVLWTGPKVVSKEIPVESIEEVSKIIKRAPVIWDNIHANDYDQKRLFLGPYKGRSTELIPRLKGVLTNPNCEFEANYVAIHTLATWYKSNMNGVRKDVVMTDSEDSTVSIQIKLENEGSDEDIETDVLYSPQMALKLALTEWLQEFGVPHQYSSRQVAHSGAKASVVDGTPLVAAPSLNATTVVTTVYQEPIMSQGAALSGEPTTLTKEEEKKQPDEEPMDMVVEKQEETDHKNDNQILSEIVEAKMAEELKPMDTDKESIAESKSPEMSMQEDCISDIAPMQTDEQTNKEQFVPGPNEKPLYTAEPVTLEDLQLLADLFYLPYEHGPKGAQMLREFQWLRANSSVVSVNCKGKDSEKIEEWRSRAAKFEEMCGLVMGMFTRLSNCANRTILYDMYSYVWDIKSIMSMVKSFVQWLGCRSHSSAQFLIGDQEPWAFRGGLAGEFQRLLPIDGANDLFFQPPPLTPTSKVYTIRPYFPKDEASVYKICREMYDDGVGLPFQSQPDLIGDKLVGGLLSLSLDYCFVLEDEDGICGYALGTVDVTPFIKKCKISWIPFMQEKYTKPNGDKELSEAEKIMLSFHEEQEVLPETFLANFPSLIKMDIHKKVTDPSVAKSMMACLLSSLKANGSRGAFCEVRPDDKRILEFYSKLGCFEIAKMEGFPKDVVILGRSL

[2] = target: T3, Solute carrier family 2, facilitated glucose transporter member 4 (Mus musculus) (UniProt P14142); assay: Inhibition of insulin-induced GLUT4 translocation into plasma membrane of mouse differentiated 3T3L1 cells at 40 uM after 16 hrs by Western blotting relative to control; conditions: 3T3-L1
T3 sequence (whole entry): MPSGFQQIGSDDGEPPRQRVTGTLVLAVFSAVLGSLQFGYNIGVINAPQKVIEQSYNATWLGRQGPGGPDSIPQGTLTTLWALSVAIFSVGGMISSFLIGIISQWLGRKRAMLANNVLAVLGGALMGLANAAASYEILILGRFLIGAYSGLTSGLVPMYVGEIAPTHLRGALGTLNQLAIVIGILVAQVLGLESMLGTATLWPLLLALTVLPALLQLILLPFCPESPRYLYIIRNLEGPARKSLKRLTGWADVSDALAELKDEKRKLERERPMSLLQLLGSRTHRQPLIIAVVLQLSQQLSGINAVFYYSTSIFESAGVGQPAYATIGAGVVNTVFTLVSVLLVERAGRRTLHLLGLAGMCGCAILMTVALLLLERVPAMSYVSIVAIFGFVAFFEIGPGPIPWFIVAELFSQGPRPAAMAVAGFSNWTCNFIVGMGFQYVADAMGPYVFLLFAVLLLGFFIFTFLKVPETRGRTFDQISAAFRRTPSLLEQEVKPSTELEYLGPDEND
Outline: (§1)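 Differentiated 3T3-L1 adipocytes (day 8) were held 16 h in serum-free DMEM with 4 mM glucose, with or without 40 μM inhibitor. They were re-fed and stimulated with 30 nM insulin for 20 min. Surface GLUT4 was photolabeled with 250 μM Bio-ATB-BMPA at 300 nm. Lysate (600 μg) underwent streptavidin pull-down and anti-GLUT4 immunoblotting, and surface GLUT4 was compared with untreated cells.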

[3] = target: T4, Beta-hexosaminidase subunit alpha (Homo sapiens) (UniProt P06865); assay: Inhibition of human placental lysosomal hexosaminidase A at 5 uM
T4 sequence (whole entry): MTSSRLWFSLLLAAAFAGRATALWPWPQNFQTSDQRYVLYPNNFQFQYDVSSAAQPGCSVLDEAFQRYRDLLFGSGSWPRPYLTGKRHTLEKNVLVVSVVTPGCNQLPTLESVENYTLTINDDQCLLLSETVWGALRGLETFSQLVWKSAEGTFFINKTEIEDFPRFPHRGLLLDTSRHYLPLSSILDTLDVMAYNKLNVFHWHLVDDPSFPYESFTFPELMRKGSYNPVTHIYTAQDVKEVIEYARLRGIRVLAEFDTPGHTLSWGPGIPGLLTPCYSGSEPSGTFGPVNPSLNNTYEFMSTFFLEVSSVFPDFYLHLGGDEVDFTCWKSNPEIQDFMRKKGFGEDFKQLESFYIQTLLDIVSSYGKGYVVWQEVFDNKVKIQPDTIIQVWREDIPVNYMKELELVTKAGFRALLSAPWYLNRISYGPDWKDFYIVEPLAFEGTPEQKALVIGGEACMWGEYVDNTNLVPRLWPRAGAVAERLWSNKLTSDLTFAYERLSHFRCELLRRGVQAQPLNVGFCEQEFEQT
Outline: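 Human placental Hex A was incubated with 50 μM fluorescein di(GlcNAc) substrate ± 5 μM inhibitor in 100 mM citrate/phosphate pH 6.5 without GalNAc at 37 °C for 30 min. The reaction was stopped with 0.5 M Na2CO3 and read by fluorescence (ex 485 / em 535 nm). Percent inhibition was taken against activity without inhibitor.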

[4] = target: RAC-alpha serine/threonine-protein kinase (Mus musculus) (UniProt P31750); assay: Activation of AKT
[5] = Competitive inhibition of Streptomyces plicatus hexosaminidase
[6] = target: 3-phosphoinositide-dependent protein kinase 1 (Mus musculus) (UniProt Q9Z2A0); assay: Activation of PDK1
HeLa = assay: Induction of hyper-O-GlcNAc-ylation in human HeLa cells assessed as increase of O-GlcNAc level at 40 uM after 48 hrs Western blotting; type: functional, cell-based
Outline: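 HeLa cells seeded at 1.0 × 10^5 per well in DMEM + 10% FBS, ±40 μM inhibitor, 37 °C, 2 days. Washed in PBS, pelleted and lysed with M-PER reagent. Equal protein (20 μg) separated on 10% gel. Western blot with RL2 anti-O-GlcNAc (1:1000) and IR-dye anti-mouse secondary; infrared imaging.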

3T3-L1 = assay: Effect on GLUT4 level in mouse differentiated 3T3L1 cells; type: functional, cell-based; outline: as §1
HT-29 = assay: Induction of hyper-O-GlcNAc-ylation in human HT-29 cells assessed as increase of O-GlcNAc level at 40 uM after 48 hrs Western blotting; type: functional, cell-based
Outline: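 HT-29 cells seeded at 1.0 × 10^5 per well in McCoy's 5a + 10% FBS, with or without 40 μM inhibitor, 37 °C for 2 days. Lysed in Tris pH 8.0/DTT/Triton X-100 with protease inhibitors and sonicated. 20 μg protein per lane run on 10% SDS gel and blotted. Probed with anti-O-GlcNAc RL2 (1:1000) and IR-dye anti-mouse secondary; infrared imaging.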

Sequence of RAC-alpha serine/threonine-protein kinase (Mus musculus) (P31750 whole entry, looked up): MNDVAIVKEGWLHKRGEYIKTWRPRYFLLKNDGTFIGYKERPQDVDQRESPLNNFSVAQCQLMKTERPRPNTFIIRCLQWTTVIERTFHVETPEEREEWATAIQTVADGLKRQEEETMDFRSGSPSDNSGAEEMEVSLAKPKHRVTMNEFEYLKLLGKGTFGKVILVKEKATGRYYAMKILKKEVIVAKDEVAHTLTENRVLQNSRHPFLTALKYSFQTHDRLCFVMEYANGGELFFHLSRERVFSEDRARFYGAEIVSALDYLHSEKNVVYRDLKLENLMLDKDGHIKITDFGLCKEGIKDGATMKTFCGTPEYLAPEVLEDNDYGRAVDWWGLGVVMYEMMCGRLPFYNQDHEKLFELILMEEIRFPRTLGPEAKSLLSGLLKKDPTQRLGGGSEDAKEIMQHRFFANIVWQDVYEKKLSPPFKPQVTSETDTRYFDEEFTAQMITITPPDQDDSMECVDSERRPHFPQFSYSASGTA
Sequence of 3-phosphoinositide-dependent protein kinase 1 (Mus musculus) (Q9Z2A0 whole entry, looked up): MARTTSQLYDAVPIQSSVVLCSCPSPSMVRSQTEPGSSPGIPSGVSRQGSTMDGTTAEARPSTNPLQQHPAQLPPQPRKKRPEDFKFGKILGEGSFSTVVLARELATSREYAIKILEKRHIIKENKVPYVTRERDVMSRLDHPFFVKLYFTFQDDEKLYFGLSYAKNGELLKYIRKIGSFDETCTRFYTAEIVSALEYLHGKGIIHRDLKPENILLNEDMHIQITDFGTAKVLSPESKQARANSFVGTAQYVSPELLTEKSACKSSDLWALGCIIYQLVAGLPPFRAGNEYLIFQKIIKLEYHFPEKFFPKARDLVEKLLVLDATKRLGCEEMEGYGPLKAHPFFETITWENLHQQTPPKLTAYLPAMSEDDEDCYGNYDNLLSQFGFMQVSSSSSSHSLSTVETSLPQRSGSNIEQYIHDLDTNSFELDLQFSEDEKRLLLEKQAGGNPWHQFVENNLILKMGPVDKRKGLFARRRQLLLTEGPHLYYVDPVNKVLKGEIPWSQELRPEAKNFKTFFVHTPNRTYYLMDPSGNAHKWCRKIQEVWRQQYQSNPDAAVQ

In the case of CC1=N[C@@H]2[C@@H](O)[C@H](O)[C@@H](CO)O[C@@H]2[Se]1, the inhibition [1] is reported as “Active”, the Ki (Protein O-GlcNAcase) is reported as 0.7 µM and the inhibition [2] is reported as 16.3%. The inhibition [3] was “Active”, the Activity [4] was “Active” and the Ki [5] was 170 µM. The Activity [6] was “Active”, the Activity (HeLa) was “Active” and the Activity (3T3-L1) was “inactive”. For the same compound, the Activity (HT-29) was “Active”.

With CC1=N[C@@H]2[C@@H](O)[C@H](O)[C@@H](CO)O[C@@H]2S1 the inhibition [1] was “Active”, the inhibition [2] was 43% and the inhibition [3] was “Active”. The Activity [4] was “Active”, the Ki [5] was 20 µM and the Activity [6] was “Active”. The Activity (HeLa) was “Active”, the Activity (3T3-L1) was “inactive” and the Activity (HT-29) was “Active”.
